Measured values published in ChEMBL document CHEMBL3616431, “Exploring the 3-piperidin-4-yl-1H-indole scaffold as a novel antimalarial chemotype” (Eur J Med Chem, 2015).

Legend:
Plasmodium falciparum [1] = assay: Antimalarial activity against chloroquine-resistant Plasmodium falciparum Dd2 infected in human erythrocyte assessed as growth inhibition at 5 uM by SYBR Green-1 assay; assay type: functional
How it was run: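 Erythrocytic-stage P. falciparum Dd2 growth inhibition at a fixed 5 µM single concentration. Synchronized ring-stage parasites in RPMI-1640 with 0.5% AlbuMAX II, 1.0% hematocrit, 1.0% initial parasitemia. Incubated 72 h under standard culture conditions, then stained with SYBR Green I (1:5,000). Fluorescence read at ex 494 nm, em 530 nm after room-temperature storage.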

Plasmodium falciparum [2] = assay: Antimalarial activity against chloroquine-resistant Plasmodium falciparum Dd2 infected in human erythrocyte assessed as growth inhibition by SYBR Green-1 assay; assay type: functional, organism-based
How it was run: (§1)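 Dose-response EC50 against Dd2 and 3D7. Synchronized ring-stage parasites in RPMI-1640 with 0.5% AlbuMAX II, 1.0% hematocrit, 1.0% initial parasitemia. Triplicate 12-point 2-fold serial dilutions, incubated 72 h under standard culture conditions. Read-out by SYBR Green I (1:5,000) fluorescence, ex 494/em 530 nm. EC50 by non-linear regression after background subtraction and normalization.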

HepG2 [3] = assay: Cytotoxicity against human HepG2A16 cells after 48 hrs by MTT assay; assay type: cell-based; conditions: HepG2A16, 48 h
How it was run: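 HepG2 A16 cells seeded at 1 × 10^4 cells/well, adhered overnight. Exposed to seven ten-fold dilutions (100 µM–1 nM); drug-free medium as negative control. Medium with compound renewed at 24 h, total 48 h. MTT (5 mg/mL stock in PBS) added for 3 h, then supernatant removed and acidified isopropanol added for read-out.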

[4] = Selectivity index, ratio of EC50 for human HepG2A16 cells to EC50 for chloroquine-sensitive Plasmodium falciparum 3D7 infected in human erythrocyte; assay type: toxicity; conditions: read-out: Ratio EC50
How it was run: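 Selectivity index computed as HepG2 A16 MTT EC50 (48 h exposure) divided by P. falciparum 3D7 EC50 (72 h SYBR Green I assay).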

Plasmodium falciparum [5] = assay: Antimalarial activity against chloroquine-sensitive Plasmodium falciparum 3D7 infected in human erythrocyte assessed as growth inhibition by SYBR Green-1 assay; assay type: functional, organism-based; how it was run: as §1
[6] = Selectivity index, ratio of EC50 for human HepG2A16 cells to EC50 for chloroquine-resistant Plasmodium falciparum Dd2 infected in human erythrocyte; assay type: toxicity; conditions: read-out: Ratio EC50
How it was run: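 Selectivity index computed as HepG2 A16 MTT EC50 (48 h exposure) divided by P. falciparum Dd2 EC50 (72 h SYBR Green I assay).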

Plasmodium falciparum [7] = assay: Antimalarial activity against chloroquine-sensitive Plasmodium falciparum 3D7; assay type: functional, organism-based
HepG2 [8] = assay: Cytotoxicity against human HepG2A16 cells; assay type: cell-based
How it was run: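 HepG2 A16 cells seeded at 1 × 10^4 cells/well and left to adhere overnight. Exposed to 7 ten-fold dilutions (100 µM–1 nM), drug-free medium as negative control. Medium with compound renewed at 24 h, total 48 h exposure. Viability by MTT (5 mg/mL stock in PBS, 3 h), formazan dissolved in acidified isopropanol; EC50 reported.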

With `CC(=O)N1CCC(c2c[nH]c3ccccc23)CC1` the inhibition at 5 µM (Plasmodium falciparum [1]) was < 10%.

For `c1ccc2c(C3CCNCC3)c[nH]c2c1`, the inhibition at 5 µM (Plasmodium falciparum [1]) was < 10%.

With `c1ccc2c(C3CCN(CC4CCNCC4)CC3)c[nH]c2c1` the inhibition at 5 µM (Plasmodium falciparum [1]) was < 10%.

With `Cc1c(CN2CCC(c3c[nH]c4ccccc34)CC2)c(=O)n(-c2ccccc2)n1C` the inhibition at 5 µM (Plasmodium falciparum [1]) was < 10%.

Work on `CC(=O)n1cc(CN2CCC(c3c[nH]c4ccccc34)CC2)c2ccccc21` yielded an inhibition at 5 µM (Plasmodium falciparum [1]) of 70%.

In the case of `Oc1cccc2ccc(CN3CCC(c4c[nH]c5ccccc45)CC3)nc12`, the inhibition at 5 µM (Plasmodium falciparum [1]) is reported as < 10%.

In the case of `c1ccc2c(C3CCN(Cc4csc5ccccc45)CC3)c[nH]c2c1`, the inhibition at 5 µM (Plasmodium falciparum [1]) is reported as 16%.

`c1ccc(CN2CCC(c3c[nH]c4ccccc34)CC2)cc1` gave an inhibition at 5 µM (Plasmodium falciparum [1]) of 15%.

Work on `Cc1ccccc1CN1CCC(c2c[nH]c3ccccc23)CC1` yielded an inhibition at 5 µM (Plasmodium falciparum [1]) of 11%.

In the case of `COc1cc(O)cc(OC)c1CN1CCC(c2c[nH]c3ccccc23)CC1`, the inhibition at 5 µM (Plasmodium falciparum [1]) is reported as < 10%.

In the case of `OCCOc1cccc(CN2CCC(c3c[nH]c4ccccc34)CC2)c1`, the inhibition at 5 µM (Plasmodium falciparum [1]) is reported as < 10%.

For `COc1cc(Cl)c(CN2CCC(c3c[nH]c4ccccc34)CC2)c(Cl)c1OC`, the inhibition at 5 µM (Plasmodium falciparum [1]) was < 10%.

`Fc1ccc(CN2CCC(c3c[nH]c4ccccc34)CC2)cc1` showed an inhibition at 5 µM (Plasmodium falciparum [1]) of 14%.

With `FC(F)(F)c1ccc(CN2CCC(c3c[nH]c4ccccc34)CC2)cc1` the inhibition at 5 µM (Plasmodium falciparum [1]) was < 10%.

In the case of `O=Cc1ccc(CN2CCC(c3c[nH]c4ccccc34)CC2)cc1`, the inhibition at 5 µM (Plasmodium falciparum [1]) is reported as 20%.

Molecule `c1ccc2c(C3CCN(Cc4ccc(CN5CCC(c6c[nH]c7ccccc67)CC5)cc4)CC3)c[nH]c2c1` has an EC50 (Plasmodium falciparum [2]) of 210 nM, an inhibition at 5 µM (Plasmodium falciparum [1]) of 100% and an EC50 (HepG2 [3]) of 460 nM. It also gave a selectivity ratio [4] of 5.75, an EC50 (Plasmodium falciparum [5]) of 80 nM and a selectivity ratio [6] of 2.19.

Molecule `c1ccc2c(C3CCN(Cc4ccc(CN5CCOCC5)cc4)CC3)c[nH]c2c1` has an inhibition at 5 µM (Plasmodium falciparum [1]) of 66%.

With `c1ccc2c(C3CCN(Cc4ccc(CN5CCCCC5)cc4)CC3)c[nH]c2c1` the EC50 (Plasmodium falciparum [2]) was 2910 nM, the inhibition at 5 µM (Plasmodium falciparum [1]) was 100% and the EC50 (Plasmodium falciparum [5]) was 1350 nM.

In the case of `c1ccc2c(C3CCN(Cc4ccncc4)CC3)c[nH]c2c1`, the inhibition at 5 µM (Plasmodium falciparum [1]) is reported as < 10%.

With `c1csc(CN2CCC(c3c[nH]c4ccccc34)CC2)c1` the inhibition at 5 µM (Plasmodium falciparum [1]) was < 10%.

With `c1ccc2c(C3CCN(CC4CCCCC4)CC3)c[nH]c2c1` the inhibition at 5 µM (Plasmodium falciparum [1]) was < 10%.

With `CC(C)=CCC[C@H](C)CCN1CCC(c2c[nH]c3ccccc23)CC1` the inhibition at 5 µM (Plasmodium falciparum [1]) was 17%.

With `O=C(c1ccccc1)N1CCC(c2c[nH]c3ccccc23)CC1` the inhibition at 5 µM (Plasmodium falciparum [1]) was < 10%.

In the case of `COc1ccc(OC)c(C(=O)N2CCC(c3c[nH]c4ccccc34)CC2)c1`, the inhibition at 5 µM (Plasmodium falciparum [1]) is reported as < 10%.

For `O=C(c1ccc(F)cc1)N1CCC(c2c[nH]c3ccccc23)CC1`, the inhibition at 5 µM (Plasmodium falciparum [1]) was < 10%.

Work on `O=C(c1cccnc1)N1CCC(c2c[nH]c3ccccc23)CC1` yielded an EC50 (Plasmodium falciparum [2]) of 2950 nM, an inhibition at 5 µM (Plasmodium falciparum [1]) of 100% and an EC50 (HepG2 [3]) of 12800 nM. For the same molecule, the selectivity ratio [4] was 3.37, the EC50 (Plasmodium falciparum [5]) was 3800 nM and the selectivity ratio [6] was 4.33.

With `O=C(c1cccs1)N1CCC(c2c[nH]c3ccccc23)CC1` the inhibition at 5 µM (Plasmodium falciparum [1]) was < 10%.

`O=C(c1ccncc1)N1CCC(c2c[nH]c3ccccc23)CC1` showed an inhibition at 5 µM (Plasmodium falciparum [1]) of 14%.

In the case of `O=C(c1ccccn1)N1CCC(c2c[nH]c3ccccc23)CC1`, the inhibition at 5 µM (Plasmodium falciparum [1]) is reported as < 10%.

In the case of `O=C(c1cnccn1)N1CCC(c2c[nH]c3ccccc23)CC1`, the inhibition at 5 µM (Plasmodium falciparum [1]) is reported as < 10%.

`O=C(c1ccc(C(=O)N2CCC(c3c[nH]c4ccccc34)CC2)cc1)N1CCC(c2c[nH]c3ccccc23)CC1` showed an inhibition at 5 µM (Plasmodium falciparum [1]) of 80%.

Work on `Clc1ccc2nccc(N3CCC(c4c[nH]c5ccccc45)CC3)c2c1` yielded an EC50 (Plasmodium falciparum [2]) of 5010 nM, an inhibition at 5 µM (Plasmodium falciparum [1]) of 32% and an EC50 (HepG2 [3]) of 4240 nM. For the same molecule, the selectivity ratio [4] was 0.67, the EC50 (Plasmodium falciparum [5]) was 6300 nM and the selectivity ratio [6] was 0.85.

In the case of `O=C(c1ccccc1)N1CCC(C(=O)N2CCC(c3c[nH]c4ccccc34)CC2)CC1`, the inhibition at 5 µM (Plasmodium falciparum [1]) is reported as < 10%.

Work on `COc1cc(OC)cc(C(=O)N2CCC(C(=O)N3CCC(c4c[nH]c5ccccc45)CC3)CC2)c1` yielded an inhibition at 5 µM (Plasmodium falciparum [1]) of 10%.

For `O=C(c1ccc(F)cc1)N1CCC(C(=O)N2CCC(c3c[nH]c4ccccc34)CC2)CC1`, the inhibition at 5 µM (Plasmodium falciparum [1]) was < 10%.

Work on `O=C(c1cccnc1)N1CCC(C(=O)N2CCC(c3c[nH]c4ccccc34)CC2)CC1` yielded an inhibition at 5 µM (Plasmodium falciparum [1]) of 30%.

For `O=C(c1cccs1)N1CCC(C(=O)N2CCC(c3c[nH]c4ccccc34)CC2)CC1`, the inhibition at 5 µM (Plasmodium falciparum [1]) was < 10%.

`CC(=O)N1CCC(C(=O)N2CCC(c3c[nH]c4ccccc34)CC2)CC1` showed an inhibition at 5 µM (Plasmodium falciparum [1]) of 10%.

`Clc1ccc2nccc(N3CCC(CN4CCC(c5c[nH]c6ccccc56)CC4)CC3)c2c1` gave an EC50 (Plasmodium falciparum [2]) of 940 nM, an inhibition at 5 µM (Plasmodium falciparum [1]) of 100% and an EC50 (HepG2 [3]) of 3860 nM. It also gave a selectivity ratio [4] of 16.1, an EC50 (Plasmodium falciparum [7]) of 34 nM and an EC50 (Plasmodium falciparum [5]) of 240 nM. The EC50 (HepG2 [8]) was > 10000 nM and the selectivity ratio [6] was 4.1.

`CCN(CC)Cc1cc(Nc2ccnc3cc(Cl)ccc23)ccc1O` [AMODIAQUINE] gave an EC50 (Plasmodium falciparum [2]) of 12.3 nM and an EC50 (Plasmodium falciparum [5]) of 5.85 nM.

With `C[C@H]1[C@H](OC(=O)CCC(=O)O)O[C@@H]2O[C@@]3(C)CC[C@H]4[C@H](C)CC[C@@H]1[C@@]24OO3` [ARTESUNATE] the EC50 (Plasmodium falciparum [2]) was 1.76 nM and the EC50 (Plasmodium falciparum [5]) was 1.97 nM.

Work on `O=C1C(O)=C([C@H]2CC[C@H](c3ccc(Cl)cc3)CC2)C(=O)c2ccccc21` [ATOVAQUONE] yielded an EC50 (Plasmodium falciparum [2]) of 0.19 nM and an EC50 (Plasmodium falciparum [5]) of 0.35 nM.

For `CCN(CC)CCCC(C)Nc1ccnc2cc(Cl)ccc12` (stereo unspecified) [CHLOROQUINE], the EC50 (Plasmodium falciparum [2]) was 285 nM and the EC50 (Plasmodium falciparum [5]) was 23 nM.
